The source of these data is the RNAGym collection of RNA variant scans (doi:10.1126/science.aae0568).

To fix the notation:
B1: tRNA (parent)
chain: GUUCCGUUGGCGUAAUGGUAACGCGUCUCCCUCCUAAGGAGAAGACUGCGGGUUCGAGUCCCGUACGGAACG

This sample holds only a part of the variants without activity.

In this series the parent is B1. In words: yeast fitness relative to wild type (ratio to wild type); higher = fitter; tRNA-Arg(CCU), competitive growth, 37 C, YPD. In a few lines:
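Start and end populations of a pooled competition were compared by 100-nucleotide paired-end sequencing of gene amplicons. The Saccharomyces cerevisiae strains carried tRNA-Arg(CCU) gene variants at the native genomic locus, synthesised with a 3% per-site mutation rate at 69 sites, and competed in YPD at 37°C for 24 hours in six parallel replicates. Darwinian fitness relative to wild type was based on the change in genotype frequencies. Genotypes required ≥ 100 starting reads, and estimates < 0.5 were set to 0.5.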
For G17A A40U G58C, the yeast fitness is 0.672.

Turning to G17A G38C A70C, the yeast fitness was at most 0.5.

On to G17A C34G A65U, for which the yeast fitness is at most 0.5.

As to G17A G25C A40U C66G, the yeast fitness was at most 0.5.

In the case of G17A C30G A40C A42G, the yeast fitness is at most 0.5.

Regarding G17A A40U A42C C49A C66A, the yeast fitness was at most 0.5.

With G17A U35G G48C, the yeast fitness worked out at 0.502.

For the variant G17A A20G C31U U35C A57G, the yeast fitness came to 0.573.

Consider G17C A21C C34G A37U A42U A57G, for which the yeast fitness was at most 0.5.

For the variant G17A C34G G67U, the yeast fitness is at most 0.5.

As to G17A C22U U28C A57G C61U A69U, the yeast fitness is at most 0.5.

Consider G17C A21G C27U C33G A42U G48A A57G, for which the yeast fitness was at most 0.5.

For G17A G18C G39C A69U, the yeast fitness was at most 0.5.

Turning to G17A A42U C55U C62A, the yeast fitness is at most 0.5.

For the variant G17A A40G, the yeast fitness was 0.722.

Regarding G17A A42G A70C, the yeast fitness is at most 0.5.

For G17C A21C U26A, the yeast fitness is at most 0.5.

In the case of G17A C46A C61G A69G, the yeast fitness is at most 0.5.

Regarding G17A C34A C62G, the yeast fitness was at most 0.5.

Turning to G17A A20G A57C, the yeast fitness was 0.558.

G17A G38C A45U C66U: the yeast fitness is at most 0.5.

Take G17C C24G U28A C30U A65U A69C: the yeast fitness turned out to be 0.571.

Turning to G17A U59A, the yeast fitness is 0.759.

Regarding G17A C31U U35C A57G C62U, the yeast fitness is at most 0.5.

With G17A G18A A42C C55U G63C, the yeast fitness is at most 0.5.

Turning to G17C A21G C27U C33G A42U A57G, the yeast fitness was at most 0.5.

For the variant G17A U28A G51A C60G A65G C66G, the yeast fitness is at most 0.5.

G17A U64C C66U: the yeast fitness stood at 0.69.

For G17A C22G C31G C33G, the yeast fitness is at most 0.5.

Turning to G17A C31U C49G A69U, the yeast fitness is at most 0.5.

Turning to G17A G41C C46A, the yeast fitness stood at 0.68.

For the variant G17C A42G C55U, the yeast fitness is at most 0.5.

As for G17A U32A C49U C62A G67C, the yeast fitness is at most 0.5.

In the case of G17A G63A A69C, the yeast fitness stood at 0.537.

Regarding G17C C22A C31G C55G, the yeast fitness is at most 0.5.

As to G17A C22U A45G C46U, the yeast fitness was 0.538.

For the variant G17A C31U U35C C62G, the yeast fitness was at most 0.5.

Regarding G17A U26C C61U A65G G67A, the yeast fitness is at most 0.5.

As for G17A G41U A57C, the yeast fitness is at most 0.5.

For G17A G18C A21U C55U U59A C62A, the yeast fitness was at most 0.5.

As to G17A C66U, the yeast fitness came out at 0.725.

G17C C22G U26C U47A C66U: the yeast fitness is at most 0.5.

In the case of G17A C33G, the yeast fitness is at most 0.5.

For the variant G17C A43C, the yeast fitness came out at 0.734.

Turning to G17C C29A, the yeast fitness is 0.544.

Regarding G17A C33U U59G, the yeast fitness came out at 0.501.

Take G17A G44A A70C: the yeast fitness is at most 0.5.

Take G17A U35G G48C G67C: the yeast fitness came out at 0.558.

Take G17A C46U G51C: the yeast fitness was found to be 0.647.

For the variant G17A C34U C55G, the yeast fitness was found to be 0.508.

On to G17A C29U C33U A57C G68U, for which the yeast fitness was at most 0.5.

For U16G U26A C34U C62A, the yeast fitness is at most 0.5.

With G17A C29G A43G G68C, the yeast fitness is at most 0.5.

Consider G17A A43G A45G G48A C62G, for which the yeast fitness is at most 0.5.

Turning to G17A G48C G56C, the yeast fitness was found to be 0.575.

Turning to G17A C22U A37C C55U, the yeast fitness was at most 0.5.

In the case of G17A U53G, the yeast fitness stood at 0.595.

On to G17A A21C C31U, for which the yeast fitness was at most 0.5.

Take G17C A21U C33G G38A G52A: the yeast fitness is at most 0.5.

In the case of U16G U28A A42G, the yeast fitness came out at 0.665.

On to G17A G41A C60G A65G, for which the yeast fitness was at most 0.5.

In the case of G17A C55G A70C, the yeast fitness was at most 0.5.

Turning to G17A G25C C29G, the yeast fitness is at most 0.5.

On to U16G U26G A36G G67U G68C, for which the yeast fitness was at most 0.5.

On to G17A G58A C61U, for which the yeast fitness was determined as 0.59.

With G17A U19G A37G C66U A69U, the yeast fitness was 0.562.

In the case of G17A A43C C49U U54A G56C A65U A70C, the yeast fitness is 0.565.

With G17A C31U C66A, the yeast fitness is at most 0.5.

Regarding G17A A21G G23A C27G A37U G44A C49U, the yeast fitness was at most 0.5.

Turning to G17A C29U C33U C60G A65G, the yeast fitness was at most 0.5.

As for G17C C22G U26A A43G C61U A65U, the yeast fitness is at most 0.5.

For U16G U28G C34U G63C, the yeast fitness was 0.608.

For the variant G17A C24A C46A, the yeast fitness was determined as 0.727.

In the case of G17A C30G A45G, the yeast fitness came to 0.584.

Consider G17A C22A A45C C46U C61A, for which the yeast fitness is at most 0.5.

On to G17A C22U C66U, for which the yeast fitness is 0.589.

In the case of G17C C24G C46G, the yeast fitness was determined as 0.519.

On to G17A A42C A65G, for which the yeast fitness was at most 0.5.

Consider G17A C49A G52C G56A A69G, for which the yeast fitness is at most 0.5.

For the variant G17A C31U U35C G56A A57G, the yeast fitness is at most 0.5.

In the case of G17C C27U A65G, the yeast fitness amounted to 0.598.

In the case of G17A C27G G67A, the yeast fitness worked out at 0.573.

In the case of G17C C24G C46G U59C, the yeast fitness was at most 0.5.

For the variant G17A U32A A43G G67C, the yeast fitness was at most 0.5.

As to G17A C22G C27A C62G, the yeast fitness was at most 0.5.

In the case of U16G U28A G52C U54A C66U, the yeast fitness is at most 0.5.

Take G17A U32C U54C C60G: the yeast fitness is at most 0.5.

Turning to G17A G23C U64A A65C G67A, the yeast fitness was at most 0.5.

G17A G67C: the yeast fitness was found to be 0.834.

Regarding G17A G67A, the yeast fitness amounted to 0.743.

For G17A G67U, the yeast fitness was found to be 0.808.

With G17A C34A A70C, the yeast fitness was found to be 0.631.

On to G17A C49A U54A, for which the yeast fitness amounted to 0.614.

Regarding G17C C22G C30U G41C C46U A65U, the yeast fitness was at most 0.5.

Turning to G17A C30U A36C A43C, the yeast fitness is at most 0.5.

G17A C33A A36U G41A G48A: the yeast fitness was at most 0.5.

Consider G17A A45C, for which the yeast fitness came to 0.735.

Regarding G17A A45U, the yeast fitness is 0.763.

As to G17A U19C C24U, the yeast fitness was 0.75.

G17A C22A A45U A70U: the yeast fitness is at most 0.5.

Consider G17A A42U A57U, for which the yeast fitness was at most 0.5.

G17A C31A U32A A57G: the yeast fitness was found to be 0.545.

For the variant G17A A20G A42U, the yeast fitness turned out to be 0.644.

Turning to G17C A20G U53G A70U, the yeast fitness is at most 0.5.

In the case of G17A C24U C30U C46A, the yeast fitness was at most 0.5.

Turning to G17A A20U C24U, the yeast fitness amounted to 0.547.

As for G17A A21G C22A A40U C61U, the yeast fitness is at most 0.5.

Regarding G17A C30A C60G C62A, the yeast fitness is at most 0.5.

Consider G17A C22A C60U C61U, for which the yeast fitness was at most 0.5.

With G17C C22G C29A C46U A65C, the yeast fitness is at most 0.5.

Consider G17A U19A C30U A37U G67A, for which the yeast fitness is at most 0.5.

With G17A G56A C66G, the yeast fitness was at most 0.5.

For the variant G17A U53G C55U, the yeast fitness is at most 0.5.

On to G17A C24U C46U C60A, for which the yeast fitness is at most 0.5.

On to G17A C30U C49U C66U A69C, for which the yeast fitness is at most 0.5.

In the case of G17C A21U C33G, the yeast fitness was at most 0.5.

As for G17C C22G A42G C46A, the yeast fitness is at most 0.5.

As for G17A A36C A37U A43C C46U C49G G50A, the yeast fitness is 0.59.

As to G17A C22U U32A C34U A37G A40U A69U, the yeast fitness was at most 0.5.

For G17A C22A A45U C66U, the yeast fitness was at most 0.5.

Turning to U16G U35A A45C G52A, the yeast fitness is at most 0.5.

As for G17A C30U C49U, the yeast fitness was at most 0.5.

With G17A G25C G39A, the yeast fitness was at most 0.5.

For the variant G17A G41C, the yeast fitness was determined as 0.816.

Turning to G17A G18A U26C A42C C55U, the yeast fitness is at most 0.5.

Take U16G U54A C55U C66A: the yeast fitness worked out at 0.58.

Turning to G17A C34U A42U G51C C66U, the yeast fitness is at most 0.5.

In the case of G17A G48C, the yeast fitness was 0.827.

G17A G48A: the yeast fitness turned out to be 0.951.

As to G17C A45C G48A U59A, the yeast fitness is 0.622.

G17A C61U: the yeast fitness was 0.924.

For the variant G17A A37C G52C G56C C60A U64A, the yeast fitness was at most 0.5.

As for G17A C60G G67A, the yeast fitness is at most 0.5.

Regarding G17C C22G A65G, the yeast fitness amounted to 0.6.

As for G17A A21C U32C, the yeast fitness is at most 0.5.

G17A A45C G63C C66U: the yeast fitness was at most 0.5.

As for G17A G51C, the yeast fitness was determined as 0.543.

For the variant G17A C29U C33U C60G, the yeast fitness is 0.594.

As for G17A G50A, the yeast fitness was found to be 0.833.

With G17A C31A C33U, the yeast fitness was at most 0.5.

Take G17A C27G U59A C66A: the yeast fitness was at most 0.5.

With G17A U26C U53G, the yeast fitness was found to be 0.566.

On to G17A C30A A36C, for which the yeast fitness was at most 0.5.

For G17A G48A A57G, the yeast fitness was at most 0.5.

Consider G17C C24G U28A C30U G38U A65U A69C, for which the yeast fitness was at most 0.5.

In the case of G17A G58C C62U, the yeast fitness stood at 0.543.

G17A U19A G23A C34U: the yeast fitness is at most 0.5.

On to G17C C27G, for which the yeast fitness is 0.558.

Regarding G17C C27A, the yeast fitness was 0.674.

Consider G17C C27U, for which the yeast fitness amounted to 0.617.

G17A A20U C24U U53A: the yeast fitness is at most 0.5.

As to U16G U26C C49G, the yeast fitness is at most 0.5.

As for G17A G41C C55A, the yeast fitness is at most 0.5.

Take G17A U35G G63A G68C: the yeast fitness was at most 0.5.

For G17A A37G A43C, the yeast fitness was at most 0.5.

Consider G17A A42U A57U C61G, for which the yeast fitness was determined as 0.591.

For G17A U54A G56C, the yeast fitness stood at 0.597.

As to G17C A20U A42U, the yeast fitness turned out to be 0.604.

In the case of G17A U47A, the yeast fitness was 0.823.

As to G17A U47C, the yeast fitness is 0.774.

With G17A A36C, the yeast fitness was 0.558.

Take G17A A20G: the yeast fitness came out at 0.793.

As to G17C C22U U26C C46A G63A, the yeast fitness was at most 0.5.

Turning to G17A C34A C66A, the yeast fitness was at most 0.5.

Turning to G17A U35G A65U, the yeast fitness is at most 0.5.

G17A A65G: the yeast fitness came to 0.884.

As for G17A A65C, the yeast fitness came out at 0.733.
